Data from publication PMC8897208 (Acta Pharmaceutica Sinica. B, 2021).
pIC50: −log10 of the molar value.

How the values were obtained:
SIRT6 [1] = molecular target: T1, SIRT6 (Homo sapiens, UniProt Q8N6T7); assay: Fluor de Lys; assay type: biochemical
Outline: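 Recombinant SIRT6 was expressed in E. coli BL21 in LB with 100 μg/mL ampicillin at 37 °C. Expression was induced with 0.5 mmol/L IPTG at OD600 0.8, then grown 18 h at 16 °C and purified by an earlier method.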

SIRT6 [2] = molecular target: T1, SIRT6; assay: In vitro nucleosome deacetylation assay; assay type: biochemical; conditions: 10 mmol/L, H3K9Ac and H3K18Ac, Western blot
Outline: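 Nucleosomes were isolated from HeLa cells and deacetylated in vitro by SIRT6 in the presence of NAD+. H3K9Ac and H3K18Ac were detected by Western blot.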

T1 sequence (Q8N6T7 whole entry): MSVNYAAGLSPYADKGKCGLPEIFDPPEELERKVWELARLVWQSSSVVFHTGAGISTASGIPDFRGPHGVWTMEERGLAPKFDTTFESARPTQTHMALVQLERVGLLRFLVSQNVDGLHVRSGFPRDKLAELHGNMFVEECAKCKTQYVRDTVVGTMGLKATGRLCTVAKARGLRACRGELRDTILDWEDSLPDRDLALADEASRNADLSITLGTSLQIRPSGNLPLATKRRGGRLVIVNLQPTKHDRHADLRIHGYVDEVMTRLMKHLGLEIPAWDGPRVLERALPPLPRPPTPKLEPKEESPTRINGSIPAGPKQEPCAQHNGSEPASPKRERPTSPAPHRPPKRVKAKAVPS

Compound	pIC50 (SIRT6 [1])	inhibition ratio at 50 μmol/L (SIRT6 [1]; FDL assay, substrate Ac-RHKK-Ac-AMC, 50 μmol/L compound) [%]	inhibition of SIRT6 deacetylation on nucleosomes (SIRT6 [2])
Nc1nonc1-n1cc(C(=O)N/N=C/c2ccccc2O)nn1 [JYQ-1]	4.57	64.18	
NC(=O)c1cccnc1 [nicotinamide, reference compound]			weak inhibition
